Measured values reported in ChEMBL document CHEMBL4196022, “Alkynyl-containing phenylthiazoles: Systemically active antibacterial agents effective against methicillin-resistant Staphylococcus aureus (MRSA)” (Eur J Med Chem, 2018).
≈ marks a conversion by molar mass, not a printed value. Calls of active or inactive are those of the source. The rule behind the calls is not given here.

Legend:
Staphylococcus aureus [1] = assay: Antibacterial activity against methicillin-resistant Staphylococcus aureus NRS107 after 20 hrs by broth microdilution assay; assay type: functional; conditions: NRS107, 20 h
Procedure, shortened: (§1)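 Broth microdilution per CLSI in cation-adjusted Mueller Hinton broth. Compounds serially diluted, in triplicate. Incubation at 37 °C for at least 20 hours. MIC taken as the lowest concentration with no visible bacterial growth.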

Staphylococcus aureus [2] = assay: Antibacterial activity against methicillin-resistant Staphylococcus aureus USA300 after 20 hrs by broth microdilution assay; assay type: functional; conditions: USA300, 20 h; procedure, shortened: as §1
Staphylococcus aureus [3] = assay: Bactericidal activity against methicillin-resistant Staphylococcus aureus USA300 up to 18 hrs by broth microdilution assay; assay type: functional; conditions: USA300, 18 h, read-out: MBC99.9
Staphylococcus aureus [4] = assay: Bactericidal activity against methicillin-resistant Staphylococcus aureus NRS107 up to 18 hrs by broth microdilution assay; assay type: functional; conditions: NRS107, 18 h, read-out: MBC99.9
Staphylococcus aureus [5] = assay: Antibacterial activity against methicillin-resistant Staphylococcus aureus NRS119 after 20 hrs by broth microdilution assay; assay type: functional; conditions: NRS119, 20 h; procedure, shortened: as §1
Staphylococcus aureus [6] = assay: Bactericidal activity against methicillin-resistant Staphylococcus aureus NRS119 up to 18 hrs by broth microdilution assay; assay type: functional; conditions: NRS119, 18 h, read-out: MBC99.9
Staphylococcus aureus [7] = assay: Antibacterial activity against methicillin-resistant Staphylococcus aureus NRS123 (USA400) after 20 hrs by broth microdilution assay; assay type: functional; procedure, shortened: as §1
Staphylococcus aureus [8] = assay: Bactericidal activity against methicillin resistant Staphylococcus aureus NRS123 (USA400) up to 18 hrs by broth microdilution assay; assay type: functional; conditions: read-out: MBC99.9
Staphylococcus aureus [9] = assay: Antibacterial activity against vancomycin-resistant Staphylococcus aureus VRS10 after 20 hrs by broth microdilution assay; assay type: functional; conditions: VRS10, 20 h; procedure, shortened: as §1
Staphylococcus aureus [10] = assay: Bactericidal activity against methicillin resistant vancomycin-resistant Staphylococcus aureus VRS10 up to 18 hrs by broth microdilution assay; assay type: functional; conditions: VRS10, 18 h, read-out: MBC99.9
Staphylococcus aureus [11] = assay: Antibacterial activity against vancomycin-resistant Staphylococcus aureus VRS11a after 20 hrs by broth microdilution assay; assay type: functional; procedure, shortened: as §1
Staphylococcus aureus [12] = assay: Bactericidal activity against methicillin resistant vancomycin-resistant Staphylococcus aureus VRS11a up to 18 hrs by broth microdilution assay; assay type: functional; conditions: read-out: MBC99.9
Staphylococcus aureus [13] = assay: Antibacterial activity against vancomycin-resistant Staphylococcus aureus VRS12 after 20 hrs by broth microdilution assay; assay type: functional; conditions: VRS12, 20 h; procedure, shortened: as §1
Staphylococcus aureus [14] = assay: Bactericidal activity against methicillin resistant vancomycin-resistant Staphylococcus aureus VRS12 up to 18 hrs by broth microdilution assay; assay type: functional; conditions: VRS12, 18 h, read-out: MBC99.9
Procedure, shortened: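 MBC set up from the MIC plates. Aliquots from wells with no growth spotted onto tryptic soy agar and incubated at 37 °C for at least 18 hours. MBC taken as the lowest concentration giving 99.9% inhibition of bacterial growth.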

Staphylococcus aureus [15] = assay: Potency index, ratio of vancomycin MIC to compound MIC for antibacterial activity against vancomycin-resistant Staphylococcus aureus VRS10; assay type: functional
Staphylococcus aureus [16] = assay: Potency index, ratio of vancomycin MIC to compound MIC for antibacterial activity against vancomycin-resistant Staphylococcus aureus VRS11a; assay type: functional
Staphylococcus aureus [17] = assay: Potency index, ratio of vancomycin MIC to compound MIC for antibacterial activity against vancomycin-resistant Staphylococcus aureus VRS12; assay type: functional
Staphylococcus aureus [18] = assay: Ratio of MBC to MIC for methicillin-resistant Staphylococcus aureus USA300; assay type: functional
Procedure, shortened: (§2)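 MBC/MIC ratio. […] MBC by plating no-growth wells onto tryptic soy agar at 37 °C for at least 18 h; taken as the concentration giving 99.9% growth inhibition.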

Staphylococcus aureus [19] = assay: Ratio of MBC to MIC for methicillin-resistant Staphylococcus aureus NRS107; assay type: functional; procedure, shortened: as §2
Staphylococcus aureus [20] = assay: Ratio of MBC to MIC for methicillin-resistant Staphylococcus aureus NRS119; assay type: functional; procedure, shortened: as §2
Staphylococcus aureus [21] = assay: Ratio of MBC to MIC for methicillin-resistant Staphylococcus aureus NRS123 (USA400); assay type: functional; procedure, shortened: as §2
Staphylococcus aureus [22] = assay: Ratio of MBC to MIC for vancomycin-resistant Staphylococcus aureus VRS10; assay type: functional; procedure, shortened: as §2
Staphylococcus aureus [23] = assay: Ratio of MBC to MIC for vancomycin-resistant Staphylococcus aureus VRS11a; assay type: functional; procedure, shortened: as §2
Staphylococcus aureus [24] = assay: Ratio of MBC to MIC for vancomycin-resistant Staphylococcus aureus VRS12; assay type: functional; procedure, shortened: as §2
Staphylococcus aureus [25] = assay: Bactericidal activity against methicillin-resistant Staphylococcus aureus USA300 assessed as reduction in bacterial load at 4 times MIC after 4 hrs by time kill assay relative to control; assay type: functional
Staphylococcus aureus [26] = assay: Bactericidal activity against methicillin-resistant Staphylococcus aureus USA300 assessed as reduction in bacterial load at 4 times MIC after 12 hrs by time kill assay relative to control; assay type: functional
Staphylococcus aureus [27] = assay: Bactericidal activity against methicillin-resistant Staphylococcus aureus USA300 assessed as reduction in bacterial load at 4 times MIC after 24 hrs by time kill assay relative to control; assay type: functional
J774 [28] = assay: Cytotoxicity against mouse J774 cells assessed as reduction in cell viability up to 16 ug/ml after 24 hrs by MTS assay; assay type: cell-based; conditions: j774, 24 h
Procedure, shortened: (§3)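 J774 murine macrophages were grown in DMEM with 10% FBS at 37 °C, 5% CO2. Compounds were tested at 8, 16 and 32 μg/mL in triplicate for 24 h, with a DMSO-matched control. MTS was added for 4 h and absorbance read at 490 nm. Viability is given as % of DMSO control (mean ± SD); Student t-test with Holm-Sidak test.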

Staphylococcus aureus [29] = assay: Antibacterial activity against methicillin-resistant Staphylococcus aureus NRS123 (USA400) infected in mouse J774 cells at 16 ug/ml after 24 hrs; assay type: functional, organism-based
Procedure, shortened: (§4)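 J774 macrophages grown in DMEM with 10% FBS at 37 °C, 5% CO2. Infected with USA400 at MOI ~100:1 for 1 h, then washed with gentamicin 50 μg/mL. Treated in triplicate wells for 24 h, washed with gentamicin again and lysed with 0.1% Triton X-100. Lysate plated on tryptic soy agar for 18–22 h; CFU/mL counted.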

HRT-18 cell line = assay: Cytotoxicity against human HRT18 cells assessed as reduction in cell viability up to 32 ug/ml after 2 hrs by MTS assay; assay type: cell-based; conditions: hrt-18, 2 h
[30] = Selectivity index, ratio of toxic concentration for human HRT18 cells to MIC for methicillin-resistant Staphylococcus aureus; assay type: toxicity; conditions: read-out: Selectivity Index
Staphylococcus aureus [31] = assay: Bactericidal activity against methicillin-resistant Staphylococcus aureus NRS123 (USA400) assessed as reduction in bacterial load at 4 times MIC after 8 hrs by time kill assay relative to control; assay type: functional
J774 [32] = assay: Cytotoxicity against mouse J774 cells assessed as reduction in cell viability up to 8 ug/ml after 24 hrs by MTS assay; assay type: cell-based; conditions: j774, 24 h; procedure, shortened: as §3
Staphylococcus aureus [33] = assay: Antibacterial activity against methicillin-resistant Staphylococcus aureus NRS123 (USA400) infected in mouse J774 cells at 8 ug/ml after 24 hrs; assay type: functional, organism-based; procedure, shortened: as §4
Staphylococcus aureus [34] = assay: Inhibition of UPPS/UPPP in vancomycin-resistant Staphylococcus aureus VRS10 assessed as potentiation of vancomycin-induced antibacterial activity by measuring fold reduction in vancomycin MIC at 0.5 times MIC preincubated for 30 mins followed by vancomycin addition measured after 20 to 22 hrs by broth microdilution assay relative to control
Procedure, shortened: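 VRS10 suspension pre-exposed to compound at ½ × MIC for 30 min at room temperature. […] Incubation at 37 °C for 20–22 h before the MIC was read; untreated bacteria served as control.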

[35] = human, microsomes, 1 h, 0.1 µM

Compound	MIC (Staphylococcus aureus [1]) [µg/mL]	MIC (Staphylococcus aureus [2]) [µg/mL]	MBC (Staphylococcus aureus [3]) [µg/mL]	MBC (Staphylococcus aureus [4]) [µg/mL]	MIC (Staphylococcus aureus [5]) [µg/mL]	MBC (Staphylococcus aureus [6]) [µg/mL]	MIC (Staphylococcus aureus [7]) [µg/mL]	MBC (Staphylococcus aureus [8]) [µg/mL]	MIC (Staphylococcus aureus [9]) [µg/mL]	MBC (Staphylococcus aureus [10]) [µg/mL]	MIC (Staphylococcus aureus [11]) [µg/mL]	MBC (Staphylococcus aureus [12]) [µg/mL]	MIC (Staphylococcus aureus [13]) [µg/mL]	MBC (Staphylococcus aureus [14]) [µg/mL]	Ratio (Staphylococcus aureus [15])	Ratio (Staphylococcus aureus [16])	Ratio (Staphylococcus aureus [17])	Ratio (Staphylococcus aureus [18])	Ratio (Staphylococcus aureus [19])	Ratio (Staphylococcus aureus [20])	further results
C/C(=N\NC(=N)N)c1sc(-c2ccc(C#CC3CCCCC3)cc2)nc1C	16 (≈ 42.2 µM)	2 (≈ 5.27 µM)	4 (≈ 10.5 µM)	16 (≈ 42.2 µM)	4 (≈ 10.5 µM)	4 (≈ 10.5 µM)	2 (≈ 5.27 µM)	2 (≈ 5.27 µM)	2 (≈ 5.27 µM)	2 (≈ 5.27 µM)	1 (≈ 2.63 µM)	2 (≈ 5.27 µM)	2 (≈ 5.27 µM)	2 (≈ 5.27 µM)	>100	>100	8	<=3	<=3	<=3	Ratio (Staphylococcus aureus [21]): <=3; Ratio (Staphylococcus aureus [22]): <=3; Ratio (Staphylococcus aureus [23]): <=3; Ratio (Staphylococcus aureus [24]): <=3; Activity (Staphylococcus aureus [25]): 1.9 deltalog10CFU/ml; Activity (Staphylococcus aureus [26]): 2.8 deltalog10CFU/ml; Activity (Staphylococcus aureus [27]): 4.3 deltalog10CFU/ml; Activity (J774 [28]): Non-Toxic; Activity (Staphylococcus aureus [29]): inactive; Activity (HRT-18 cell line): Non-Toxic; selectivity ratio [30]: 7 to 31
C/C(=N\NC(=N)N)c1sc(-c2ccc(C#CC3CCCC3)cc2)nc1C	2 (≈ 5.47 µM)	2 (≈ 5.47 µM)	4 (≈ 10.9 µM)	2 (≈ 5.47 µM)	1 (≈ 2.74 µM)	2 (≈ 5.47 µM)	2 (≈ 5.47 µM)	2 (≈ 5.47 µM)	2 (≈ 5.47 µM)	2 (≈ 5.47 µM)	1 (≈ 2.74 µM)	4 (≈ 10.9 µM)	2 (≈ 5.47 µM)	2 (≈ 5.47 µM)	>100	>100	8	<=3	<=3	<=3	Ratio (Staphylococcus aureus [21]): <=3; Ratio (Staphylococcus aureus [22]): <=3; Ratio (Staphylococcus aureus [23]; read-out: Ratio): 4; Ratio (Staphylococcus aureus [24]): <=3; Activity (Staphylococcus aureus [31]): 3 deltalog10CFU/ml; Activity (J774 [32]): Non-Toxic; Activity (Staphylococcus aureus [33]): inactive; Activity (HRT-18 cell line): Non-Toxic; selectivity ratio [30]: 7 to 31; fold change (FC) (Staphylococcus aureus [34]): 512
C/C(=N\NC1=NCCN1)c1sc(-c2ccc(C#CC3CC3)cc2)nc1C	–	8 (≈ 22 µM)	16 (≈ 44 µM)	–	–	–	–	–	–	–	–	–	–	–	–	–	–	–	–	–	CLH [35]: < 115.5 µL/min/mg
